# Assay outcomes from PubChem BioAssay.
# A selection: hits, their analogues and other compounds. The true share with any hit is near 1.3%.
# CHT block: human CHT choline transport inhibition. AID 488975. 310,000 tested, 0.86% active. B-score at 10 µM. Q9GZV3. CHT-expressing cells, membrane potential dye, choline response; hits give low values;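 active means B-score over 3 SD under the library average, and starting fluorescence ratio not unusually high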;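 further: choline stimulus applied at its EC90 after an EC20 pre-addition; B-score computed on integrated fluorescence ratio after choline addition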
# Target sequence (Q9GZV3 whole entry, looked up): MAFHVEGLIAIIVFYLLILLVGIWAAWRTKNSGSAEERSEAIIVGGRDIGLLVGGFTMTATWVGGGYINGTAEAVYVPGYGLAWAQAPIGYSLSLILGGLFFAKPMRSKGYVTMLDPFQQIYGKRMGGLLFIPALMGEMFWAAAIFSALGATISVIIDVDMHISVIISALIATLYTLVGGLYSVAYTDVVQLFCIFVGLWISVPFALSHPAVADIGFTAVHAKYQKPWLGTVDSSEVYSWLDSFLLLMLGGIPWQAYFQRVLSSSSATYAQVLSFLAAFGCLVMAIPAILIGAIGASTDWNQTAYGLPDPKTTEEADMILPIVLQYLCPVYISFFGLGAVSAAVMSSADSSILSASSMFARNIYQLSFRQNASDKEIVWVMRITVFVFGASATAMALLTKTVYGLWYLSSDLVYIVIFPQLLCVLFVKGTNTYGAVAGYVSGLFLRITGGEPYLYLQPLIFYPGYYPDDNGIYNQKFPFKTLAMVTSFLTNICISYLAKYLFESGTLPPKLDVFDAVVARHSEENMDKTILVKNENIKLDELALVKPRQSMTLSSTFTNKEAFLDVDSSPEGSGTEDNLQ
# procasp7 counter: counter-screen for procaspase-3 activators: activators of human procaspase-7. AID 463210. 330,000 tested, 0.093% active. activation, % at 8.5 µM. recombinant procaspase-7, Ac-DEVD-pNA absorbance 405 nm; D23A/D198A/D206A triple mutant, cannot self-cleave; scale: DMSO 0, 5 µM enzyme 100;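 active means percent activation above the screen-wide mean plus 3 SD, cut at about 25% in these data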
#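 buffer or medium = Zinc-free HEPES/NaCl buffer, pH 7.4 | material = Procaspase-7 triple mutant (PC-7 D3A) | input = 2 µM procaspase-7 mutant as dispensed | signal = Epi-absorbance of released pNA at 405 nm, two timepoints | timing = 1 h preincubation, 2 h reaction | replicates = singlicate compound testing | evaluation = % activation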
# procasp3 activ: activators of human procaspase-3 | P42574 | recombinant procaspase-3 D3A, Ac-DEVD-pNA absorbance 405 nm | activation, % at 8.5 µM | 330,000 tested, 0.11% active;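 active means activation above the mean of all tested compounds plus 3 SD, cut at about 21% in these data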;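 further: 0% = DMSO alone and 100% = DMSO wells spiked with extra 5 µM PC-3 D3A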
#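 System: Procaspase-3 D3A mutant. Medium: Zinc-free 300 mM NaCl, 50 mM HEPES, 0.01% Triton X-100. Schedule: 1 h preincubation plus 2 h reaction at 25 °C. Measured by: 405 nm absorbance of p-nitroaniline, reads at 0 and 120 min. Read-out: percent activation relative to control range.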
# CHT allo act: human CHT allosteric activation. AID 488977. B-score at 10 µM. CHT-expressing cells, membrane potential dye, choline EC20; hits give high values; LV-AA mutant CHT in HEK293 cells. Q9GZV3. 310,000 tested, 0.49% active;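 active means initial fluorescence not abnormally high and integrated response B-score, plate-corrected, over 3 SD above library mean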
# CHT block conf: human CHT inhibition, confirmatory screen; shares compounds with CHT block; CHT-expressing cells, choline membrane potential dye; LV-to-AA substituted CHT, HEK293 cells; CHT activity remaining % of control (hits give low values), % at 10 µM; 2,400 tested, 70% active;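 active means choline transporter activity left, mean of duplicates at 10 µM, below buffer-only control mean minus 3 SD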;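 further: depolarization triggered by choline at its EC90 following an EC20 pre-addition; 0% = hemicholinium-3 full block and 100% = buffer-only control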
# HEK293 MPD ctr: counter-screen for CHT inhibitors: effect in parental HEK293 cells. shares compounds with CHT block. membrane potential ratio readout (active if shifted either direction beyond buffer ±3SD; no single direction) at 10 µM. 2,400 tested, 4% active. membrane potential dye, choline response; active = decrease or increase beyond buffer ±3SD. AID 493222;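 further: parental cells lack the transporter so any hit is non-specific; ratio is peak minus trough fluorescence over baseline after EC90 choline challenge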
# Numbers without * were called inactive; i = inactive; · = no result given.
SMILES,CHT block,procasp7 counter,procasp3 activ,CHT allo act,CHT block conf,HEK293 MPD ctr
COc1ccc(CN(C(=O)c2ccc3c(c2)OCCO3)C(C(=O)NC2CCCCC2)c2ccc3ncccc3c2)cc1 (stereo unspecified),-9.2*,-7.1,2.5,i,16.3%*,i
CCCNc1nc2c(c(=O)n(C)c(=O)n2C)n1CCC(C)C,-6.87*,3.8,2.6,i,45.9%*,i
COc1ccc(CN(C(=O)c2ccco2)c2ccccc2)cc1,-4.96*,0.1,3.2,i,i,i
O=C(Nc1cc(C(F)(F)F)ccc1-n1cncn1)c1ccc([N+](=O)[O-])o1,-6.12*,4.7,0.7,i,32.6%*,i
O=C(Nc1ccc(S(=O)(=O)Nc2cnc3ccccc3n2)cc1)c1ccc(Cl)cc1Cl,-12.6*,-1.4,2.1,i,-9.5%*,i
CC1CC(C)(C)CC2(C1)NC(=O)N(CC(=O)Nc1cc([N+](=O)[O-])ccc1F)C2=O (stereo unspecified),·,3.8,10.2,·,·,·
CC(C(=O)NC1CCCCCC1)N(c1ccccc1)S(C)(=O)=O (stereo unspecified),-11.6*,1.7,4.9,i,i,i
COc1ccc(C(CC(=O)Nc2ccc(F)cc2)c2ccccc2)cc1 (stereo unspecified),i,2.8,-0.2,i,·,·
O=C(OCc1ccc([N+](=O)[O-])cc1)c1cc([N+](=O)[O-])ccc1N1CCOCC1,i,3.6,-2.3,i,·,·
O=C(Nc1cccc(OCC(=O)N2CCOCC2)c1)c1ccc(C(F)(F)F)cc1,i,8.7,6.6,i,·,·
O=c1c2ccccc2[nH]c(=S)n1CCCN1CCN(c2ccccc2)CC1,i,-3.3,2.5,i,·,·
CCCCN(CCCC)CCNC(=O)c1cn(CC)c2ccc(S(=O)(=O)N3CCc4ccccc4C3)cc2c1=O,-9.17*,2.5,5.3,i,12.4%*,i
CN(C(=O)c1ccc(OC2CCN(Cc3ccccn3)CC2)cc1)C1CCCCC1,i,2.6,-2.8,i,·,·
O=C1/C(=C\c2ccc(Br)cc2)SC(=S)N1NS(=O)(=O)c1ccccc1,i,-13.1,1.1,i,·,·
CNc1ccc([N+](=O)[O-])cc1-c1nc2ccccc2[nH]c1=O,i,3.1,6.2,i,·,·
O=C(CN1C(=O)NC2NC(=O)NC21)NN=C1CCCC1 (stereo unspecified),-20.2*,1.0,2.2,i,i,i
O=C(Nc1cccc(S(=O)(=O)Nc2ccc(Cl)cc2)c1)c1ccc[n+]([O-])c1,i,1.2,5.8,i,·,·
CCC(O)C1CCN(C(=O)c2ccc(OC3CCN(Cc4ccccn4)CC3)cc2)CC1 (stereo unspecified),i,-5.5,11.4,i,·,·
CCc1noc(C)c1C(=O)Nc1ccc(C(F)(F)F)cc1,i,1.9,3.4,i,·,·
O=C(NC1CCCCC1)C(c1ccc2ncccc2c1)N(Cc1ccccc1)C(=O)c1ccc2c(c1)OCCO2 (stereo unspecified),-6.68*,-13.3,4.1,i,46.9%*,i
O=C(NNC(=S)NC1CCCCC1)c1ccccc1O,-5.05*,-2.3,2.9,i,53.2%*,i
CCCCN(CC)CCCNC(=S)Nc1ccc2nc(N3CCN(C)CC3)cc(C)c2c1,i,3.8,6.7,i,·,·
Fc1ccc(CNc2ccc(N3CCN(Cc4ccccc4)CC3)cc2)cc1,i,-12.9,-9.3,i,i,i
CCN(CC)CCCn1c2c(c(SCC(=O)Nc3ccc(C)c(F)c3)nc1=O)CCC2,i,-3.0,-1.1,i,·,·
CCc1nn(C)c(N)c1C,i,12.7,-0.8,i,·,·
CC(=O)Nc1ccc(/C=N/Nc2nc3ccccc3[nH]2)cc1,i,-13.9,3.9,i,·,·
COc1ccc(C=O)cc1Cn1cnc2c(cnn2C)c1=O,-5.71*,8.4,0.1,i,i,i
CCC1CCCCN1CCCNC(=O)c1cn(CC)c2ccc(S(=O)(=O)N(C)C3CCCCC3)cc2c1=O (stereo unspecified),-8.28*,2.0,0.9,i,50.1%*,2.82*
CCCC(=O)NC(=S)Nc1cccc(NC(=O)c2ccccc2Cl)c1,-12.5*,5.0,-6.7,i,14.3%*,i
CC(C)OC(=O)CN1CCN(S(=O)(=O)c2cc(Cl)ccc2Cl)CC1,-6.35*,0.0,-0.9,i,66.4%*,i
